Data published in ChEMBL document CHEMBL4138165, “Design, synthesis and biological evaluation of new β-carboline-bisindole compounds as DNA binding, photocleavage agents and topoisomerase I inhibitors” (Eur J Med Chem, 2018).
pIC50: −log10 of the molar value. Activity calls are given as the source filed them. The calls are words filed in the database; no cut-off is given here.

Tests used:
A549 = experiment: Antiproliferative activity against human A549 cells after 48 hrs by MTT assay; assay type: functional, cell-based; settings: A549, 48 h
DU-145 = experiment: Antiproliferative activity against human DU145 cells after 48 hrs by MTT assay; assay type: functional, cell-based; settings: DU-145, 48 h
HeLa = experiment: Antiproliferative activity against human HeLa cells after 48 hrs by MTT assay; assay type: functional, cell-based
MCF7 = experiment: Antiproliferative activity against human MCF7 cells after 48 hrs by MTT assay; assay type: functional, cell-based; settings: MCF7, 48 h
NIH3T3 = experiment: Antiproliferative activity against mouse NIH/3T3 cells after 48 hrs by MTT assay; assay type: functional, cell-based; settings: NIH3T3, 48 h
Calf thymus DNA = experiment: Binding affinity to calf thymus double stranded DNA at 5 uM by ostwald viscometer; assay type: nucleic-acid assay; settings: Bos taurus
[1] = molecular target: T1, Topoisomerase I (Bos taurus) (UniProt Q2HPH0); experiment: Inhibition of calf thymus DNA topoisomerase 1 at 20 uM using pBR322 DNA as substrate after 30 mins by agarose gel electrophoresis method
T1 sequence (whole entry): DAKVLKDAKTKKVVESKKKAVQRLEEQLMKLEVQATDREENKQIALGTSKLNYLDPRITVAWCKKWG

DNA [2] = experiment: Induction of Escherichia coli pBR322 DNA cleavage at 20 uM incubated in dark condition by agarose gel electrophoresis; assay type: nucleic-acid assay
In short: (§1)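 pBR322 plasmid DNA was incubated with 20 µM ligand, either in the dark or under UV-light irradiation for 1 h. Products were separated by gel electrophoresis. Irradiated DNA solution alone served as the control.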

DNA [3] = experiment: Induction of Escherichia coli pBR322 DNA cleavage at 20 uM incubated in presence of UV-light for 1 hr by agarose gel electrophoresis; assay type: nucleic-acid assay; in short: as §1

Row | SMILES | pIC50 (A549) | pIC50 (DU-145) | pIC50 (HeLa) | pIC50 (MCF7) | pIC50 (NIH3T3) | Activity (Calf thymus DNA) | inhibition [1] | Activity (DNA [2]) | Activity (DNA [3])
1 | COc1ccc2c(c1)[nH]c1c(C)nccc12 [HARMINE] | 5.11 | 4.92 | 4.79 | 4.97 | – | – | – | – | –
2 | COc1ccc(-c2nc(C(c3c[nH]c4ccc(F)cc34)c3c[nH]c4ccc(F)cc34)cc3c2[nH]c2ccccc23)cc1 | 4.56 | 5.08 | 4.45 | 4.51 | 4.03 | – | – | – | –
3 | Cc1ccc(-c2nc(C(c3c[nH]c4ccc(F)cc34)c3c[nH]c4ccc(F)cc34)cc3c2[nH]c2ccccc23)cc1 | 4.85 | 5.24 | 4.91 | 4.85 | 4.18 | – | – | – | –
4 | Cc1ccc(-c2nc(C(c3c[nH]c4ccc([N+](=O)[O-])cc34)c3c[nH]c4ccc([N+](=O)[O-])cc34)cc3c2[nH]c2ccccc23)cc1 | 5.16 | 5.22 | 4.96 | 4.77 | 3.84 | – | – | – | –
5 | CC[n+]1c(-c2ccccc2)c2cc(N)ccc2c2ccc(N)cc21 | – | – | – | – | – | Active | – | – | –
6 | COc1cc(-c2nc(C(c3c[nH]c4ccccc34)c3c[nH]c4ccccc34)cc3c2[nH]c2ccccc23)cc(OC)c1OC | 4.64 | 4.89 | 4.67 | 4.46 | 4.03 | – | – | – | –
7 | Cc1ccc(-c2nc(C(c3c[nH]c4ccc(C#N)cc34)c3c[nH]c4ccc(C#N)cc34)cc3c2[nH]c2ccccc23)cc1 | 4.96 | 5.14 | 4.80 | 4.76 | 4.22 | – | – | – | –
8 | Fc1ccc(-c2nc(C(c3c[nH]c4ccc(Br)cc34)c3c[nH]c4ccc(Br)cc34)cc3c2[nH]c2ccccc23)cc1 | 5.08 | 5.11 | 5.02 | 4.74 | 4.05 | – | – | – | –
9 | COc1ccc2[nH]cc(C(c3cc4c([nH]c5ccccc54)c(-c4ccc(F)cc4)n3)c3c[nH]c4ccc(OC)cc34)c2c1 | 4.84 | 4.98 | 4.62 | 4.46 | 3.96 | – | – | – | –
10 | COc1ccc(-c2nc(C(c3c[nH]c4ccccc34)c3c[nH]c4ccc(C#N)cc34)cc3c2[nH]c2ccccc23)cc1 (stereo not drawn) | 4.86 | 4.83 | 4.51 | 4.54 | 3.92 | – | – | – | –
11 | COc1ccc(-c2nc(C(c3c[nH]c4ccccc34)c3c[nH]c4ccccc34)cc3c2[nH]c2ccccc23)cc1 | 4.87 | 4.89 | 4.58 | 4.42 | 4.08 | – | – | – | –
12 | COc1cc(-c2nc(C(c3c[nH]c4ccccc34)c3c[nH]c4ccc(C#N)cc34)cc3c2[nH]c2ccccc23)cc(OC)c1OC (stereo not drawn) | 4.71 | 4.72 | 5.01 | 4.93 | 4.24 | – | – | – | –
13 | CC[C@@]1(O)C(=O)OCc2c1cc1n(c2=O)Cc2cc3ccccc3nc2-1 | – | – | – | – | – | – | Active | – | –
14 | Cc1ccc(-c2nc(C(c3c(C)[nH]c4ccc([N+](=O)[O-])cc34)c3c(C)[nH]c4ccc([N+](=O)[O-])cc34)cc3c2[nH]c2ccccc23)cc1 | 4.68 | 4.82 | 4.55 | 4.64 | 4.28 | – | – | – | –
15 | COc1ccc(-c2nc(C(c3c[nH]c4ccc(Br)cc34)c3c[nH]c4ccc(Br)cc34)cc3c2[nH]c2ccccc23)cc1 | 5.03 | 5.58 | 4.82 | 4.73 | 4.06 | – | – | – | –
16 | COc1cc(-c2nc(C(c3c[nH]c4ccc([N+](=O)[O-])cc34)c3c[nH]c4ccc([N+](=O)[O-])cc34)cc3c2[nH]c2ccccc23)cc(OC)c1OC | 4.77 | 4.93 | 4.85 | 4.79 | 3.89 | – | – | – | –

Row | SMILES | pIC50 (A549) | pIC50 (DU-145) | pIC50 (HeLa) | pIC50 (MCF7) | pIC50 (NIH3T3) | Activity (Calf thymus DNA) | inhibition [1] | Activity (DNA [2]) | Activity (DNA [3])
17 | N#Cc1ccc2[nH]cc(C(c3cc4c([nH]c5ccccc54)c(-c4ccc(F)cc4)n3)c3c[nH]c4ccccc34)c2c1 (stereo not drawn) | 4.80 | 5.63 | 4.77 | 4.58 | 4.24 | – | – | – | –
18 | COc1ccc(-c2nc(C(c3c[nH]c4ccc([N+](=O)[O-])cc34)c3c[nH]c4ccc([N+](=O)[O-])cc34)cc3c2[nH]c2ccccc23)cc1 | 4.98 | 5.03 | 4.74 | 4.30 | 3.93 | – | – | – | –
19 | CCOc1ccc(-c2nc3cc(-c4nc5cc(N6CCN(C)CC6)ccc5[nH]4)ccc3[nH]2)cc1 | – | – | – | – | – | inactive | – | – | –
20 | COc1ccc2[nH]cc(C(c3cc4c([nH]c5ccccc54)c(-c4cc(OC)c(OC)c(OC)c4)n3)c3c[nH]c4ccccc34)c2c1 (stereo not drawn) | 4.69 | 4.71 | 4.40 | 4.35 | 4.00 | – | – | – | –
21 | Cc1ccc(-c2nc(C(c3c[nH]c4ccccc34)c3c[nH]c4ccccc34)cc3c2[nH]c2ccccc23)cc1 | 5.00 | 4.86 | 4.85 | 4.74 | 4.00 | – | – | – | –
22 | COc1cc(-c2nc(C(c3c[nH]c4ccc(Br)cc34)c3c[nH]c4ccc(Br)cc34)cc3c2[nH]c2ccccc23)cc(OC)c1OC | 4.66 | 4.83 | 4.80 | 4.48 | 4.19 | – | – | – | –
23 | COc1cc(-c2nc(C(c3c(C)[nH]c4ccc([N+](=O)[O-])cc34)c3c(C)[nH]c4ccc([N+](=O)[O-])cc34)cc3c2[nH]c2ccccc23)cc(OC)c1OC | 4.50 | 4.68 | 4.65 | 4.48 | 3.98 | – | – | – | –
24 | COc1cccc2c1C(=O)c1c(O)c3c(c(O)c1C2=O)C[C@@](O)(C(=O)CO)C[C@@H]3O[C@H]1C[C@H](N)[C@H](O)[C@H](C)O1 [DOXORUBICIN] | – | 5.67 | 5.76 | 5.66 | – | – | – | – | –
25 | COc1cc(-c2nc(C(c3c[nH]c4ccc(F)cc34)c3c[nH]c4ccc(F)cc34)cc3c2[nH]c2ccccc23)cc(OC)c1OC | 4.77 | 5.00 | 4.92 | 4.87 | 3.93 | – | – | – | –
26 | COc1ccc(-c2nc(C(c3c(C)[nH]c4ccc([N+](=O)[O-])cc34)c3c(C)[nH]c4ccc([N+](=O)[O-])cc34)cc3c2[nH]c2ccccc23)cc1 | 4.93 | 4.78 | 4.67 | 4.60 | 3.90 | – | – | – | –
27 | Fc1ccc(-c2nc(C(c3c[nH]c4ccc(F)cc34)c3c[nH]c4ccc(F)cc34)cc3c2[nH]c2ccccc23)cc1 | 4.73 | 4.80 | 4.74 | 4.70 | 3.94 | – | – | – | –
28 | COc1ccc2[nH]cc(C(c3cc4c([nH]c5ccccc54)c(-c4ccc(C)cc4)n3)c3c[nH]c4ccc(OC)cc34)c2c1 | 4.52 | 4.64 | 4.47 | 4.56 | 4.23 | – | – | – | –
29 | Cc1[nH]c2ccc([N+](=O)[O-])cc2c1C(c1cc2c([nH]c3ccccc32)c(-c2ccc(F)cc2)n1)c1c(C)[nH]c2ccc([N+](=O)[O-])cc12 | 4.73 | 4.77 | 4.50 | 4.56 | 3.99 | – | – | – | –
30 | COc1ccc(-c2nc(C(c3c[nH]c4ccc(OC)cc34)c3c[nH]c4ccc(OC)cc34)cc3c2[nH]c2ccccc23)cc1 | 4.74 | 4.79 | 4.49 | 4.52 | 3.99 | – | – | – | –
31 | O=[N+]([O-])c1ccc2[nH]cc(C(c3cc4c([nH]c5ccccc54)c(-c4ccc(F)cc4)n3)c3c[nH]c4ccc([N+](=O)[O-])cc34)c2c1 | 5.20 | 5.72 | 4.89 | 4.84 | 4.19 | – | Active | Not Active | inactive
